Here are results for one molecule from ChEMBL document CHEMBL4480426, “Novel multi-target directed ligands based on annelated xanthine scaffold with aromatic substituents acting on adenosine receptor and monoamine oxidase B. Synthesis, in vitro and in silico studies” (Bioorg Med Chem, 2019).

Structures are written as SMILES. Where only a bound is given, the exact number is not on record here.

One data set relates to HepG2. Kind of data set: Hepatotoxicity against human HepG2 cells assessed as reduction in cell viability at 0.5 to 1 uM measured after 72 hrs by CellTiter96 Aqueous non-radioactive cell proliferation assay. It is filed as toxicity, cell-based. Conditions: hepg2, 72 h. Summed up:
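HepG2 cells seeded at 1.5×10^4 cells/well in MEM with 4.5 g/L glucose and 10% FBS, grown 24 h at 37 °C, 5% CO2. Compounds diluted in the same medium and applied for 72 h. CellTiter 96 AQueous reagent then added for 2 h, absorbance read at 490 nm. One-way ANOVA with Bonferroni post test.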

The next data set concerns the target T1, Adenosine receptor A3 (Homo sapiens, UniProt P0DMS8).
T1 sequence (P0DMS8 whole entry): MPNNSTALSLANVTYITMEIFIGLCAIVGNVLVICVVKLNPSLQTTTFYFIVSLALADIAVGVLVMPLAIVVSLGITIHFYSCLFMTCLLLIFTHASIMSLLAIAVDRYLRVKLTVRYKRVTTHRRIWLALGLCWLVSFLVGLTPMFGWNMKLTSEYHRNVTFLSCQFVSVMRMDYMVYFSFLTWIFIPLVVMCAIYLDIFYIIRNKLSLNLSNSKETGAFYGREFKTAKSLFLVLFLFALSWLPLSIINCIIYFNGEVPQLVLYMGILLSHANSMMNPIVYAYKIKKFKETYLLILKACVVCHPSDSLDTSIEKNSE
Kind of data set: Displacement of [3H]PSB11 from recombinant human adenosine A3 receptor expressed in CHO cells. It is filed as cell-based. For orientation: Loss of bound radioactivity is the signal in a displacement assay; it reports binding, not function.

The target of a further data set is T2, Adenosine receptor A2b (Homo sapiens, UniProt P29275).
T2 sequence (P29275 whole entry): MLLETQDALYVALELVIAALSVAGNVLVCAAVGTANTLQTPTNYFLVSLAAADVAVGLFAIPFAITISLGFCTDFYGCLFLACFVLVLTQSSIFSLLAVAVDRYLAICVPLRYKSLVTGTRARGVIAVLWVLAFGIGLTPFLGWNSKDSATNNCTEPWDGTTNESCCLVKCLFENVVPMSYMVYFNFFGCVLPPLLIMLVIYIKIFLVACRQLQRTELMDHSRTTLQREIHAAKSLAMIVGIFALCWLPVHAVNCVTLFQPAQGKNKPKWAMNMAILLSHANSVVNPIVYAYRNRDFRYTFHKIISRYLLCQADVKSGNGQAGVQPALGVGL
Kind of data set: Displacement of [3H]PSB603 from recombinant human adenosine A2b receptor expressed in HEK293 cells. It is filed as cell-based.

For data set [1], the target named is T3, Adenosine receptor A2b (Homo sapiens) (UniProt P29275).
T3 sequence (whole entry): T2 sequence (P29275 whole entry)
Kind of data set: Displacement of [3H]PSB603 from recombinant human adenosine A2b receptor expressed in HEK293 cells at 1 uM relative to control. It is filed as cell-based. The method, boiled down: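 Purchased membranes of HEK cells expressing human A2A ([3H]MSX-2) or human A2B ([3H]PSB-603). A single high compound concentration is screened first; for potent compounds, full inhibition curves spanning 3 orders of magnitude. At least three independent experiments.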

For a further data set, the target named is Adenosine receptor A2a (Homo sapiens, UniProt P29274). Put plainly: Displacement of [3H]MSX2 from recombinant human adenosine A2a receptor expressed in HEK293 cells. The class given is cell-based.
Chain of Adenosine receptor A2a (P29274 whole entry): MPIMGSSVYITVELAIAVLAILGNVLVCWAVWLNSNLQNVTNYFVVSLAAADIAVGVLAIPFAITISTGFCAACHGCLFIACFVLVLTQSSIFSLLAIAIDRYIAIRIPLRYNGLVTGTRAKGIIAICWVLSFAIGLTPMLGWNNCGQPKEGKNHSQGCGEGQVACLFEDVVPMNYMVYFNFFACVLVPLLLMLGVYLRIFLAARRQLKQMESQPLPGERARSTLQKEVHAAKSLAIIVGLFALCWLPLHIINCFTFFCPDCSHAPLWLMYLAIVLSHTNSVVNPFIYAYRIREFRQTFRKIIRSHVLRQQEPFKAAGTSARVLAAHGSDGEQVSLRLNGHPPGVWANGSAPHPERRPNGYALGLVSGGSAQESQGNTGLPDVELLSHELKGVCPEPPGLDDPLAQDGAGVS

For the molecule `Cn1c(=O)c2c(nc3n2CCCCN3Cc2ccc(Cl)c(Cl)c2)n(C)c1=O`, the Activity result in the data set with HepG2 is on record as “Toxic”. Also, the Ki on Adenosine receptor A3, on Adenosine receptor A2b and at Adenosine receptor A2a was above 1 µM in each case. The inhibition in data set [1] worked out at 40%.

The Ki is the equilibrium dissociation constant of an inhibitor or competing ligand from its target. By inhibition is commonly meant the relative decrease from the control value, in per cent.
